Activity calls are given as the source filed them. The calls are words filed in the database; no cut-off is given here.
Experiments:
[1] = target: T1, Androgen receptor (Rattus norvegicus) (UniProt P15207); conditions: Prostate gland
T1 sequence (whole entry): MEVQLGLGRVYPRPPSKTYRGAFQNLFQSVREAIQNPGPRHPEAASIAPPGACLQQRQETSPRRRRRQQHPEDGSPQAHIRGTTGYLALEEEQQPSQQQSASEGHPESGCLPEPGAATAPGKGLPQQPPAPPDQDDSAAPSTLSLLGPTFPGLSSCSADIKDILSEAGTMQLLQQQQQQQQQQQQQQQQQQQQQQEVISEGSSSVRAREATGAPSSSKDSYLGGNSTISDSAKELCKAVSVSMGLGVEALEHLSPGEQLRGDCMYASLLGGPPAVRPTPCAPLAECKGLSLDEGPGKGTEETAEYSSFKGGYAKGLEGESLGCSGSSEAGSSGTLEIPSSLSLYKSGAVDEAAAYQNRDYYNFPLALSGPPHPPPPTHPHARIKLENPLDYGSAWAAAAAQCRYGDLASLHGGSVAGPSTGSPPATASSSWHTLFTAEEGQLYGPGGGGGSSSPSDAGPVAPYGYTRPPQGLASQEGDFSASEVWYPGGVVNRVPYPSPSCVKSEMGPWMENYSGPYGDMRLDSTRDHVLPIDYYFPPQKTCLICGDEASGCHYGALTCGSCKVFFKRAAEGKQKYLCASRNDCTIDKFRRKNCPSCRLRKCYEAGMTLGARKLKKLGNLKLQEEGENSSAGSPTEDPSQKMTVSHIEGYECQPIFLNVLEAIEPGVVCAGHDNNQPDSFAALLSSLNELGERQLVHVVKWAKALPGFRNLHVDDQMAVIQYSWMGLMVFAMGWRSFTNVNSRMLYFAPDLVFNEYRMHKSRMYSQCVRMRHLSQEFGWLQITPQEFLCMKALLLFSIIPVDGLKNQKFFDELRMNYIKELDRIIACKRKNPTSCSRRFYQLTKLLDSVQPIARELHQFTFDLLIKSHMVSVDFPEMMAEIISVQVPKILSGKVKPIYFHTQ

[2] = species: Rattus norvegicus; experiment: Antiandrogenic activity as the dose required to inhibit testosterone propionate-induced rat ventral prostate weight gain in castrated immature rat by 50%.; format: functional, Prostate gland
Outline: (§1)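 Weanling male Sprague-Dawley rats castrated; dosing began 1 week later, grouped by body weight. […] Rats weighed and killed the next day; ventral prostate removed, blotted, weighed. ED50 read graphically as dose halving TP-stimulated prostate weight gain.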

[3] = target: T1, Androgen receptor (Rattus norvegicus); experiment: Anti-androgenic activity, inhibition of testosterone propionate induced rat ventral prostate (castrated immature rat) weight gain; format: functional; conditions: Prostate gland
Outline: as §1

[4] = Rattus norvegicus, Prostate gland, read-out: ED50

SMILES | Increase [1] | ED50 [2, 4] | also measured
CC1=C2CCC3C(CC[C@@]4(C)C3CC[C@]4(C)O)[C@@]2(C)Cc2cn(S(C)(=O)=O)nc21 (stereo partly specified) | inactive | 3 mg/kg | –
C[C@]12CCC3C(CC[C@H]4Cc5nn(S(C)(=O)=O)cc5C[C@]34C)C1CC[C@@H]2O (stereo partly specified) | – | > 100 mg/kg | –
C[C@]12Cc3cn(S(C)(=O)=O)nc3C=C1CCC1C2CC[C@@]2(C)C1CC[C@]2(C)O (stereo partly specified) | inactive | 16 mg/kg | –
C#C[C@]1(O)CCC2C3CC[C@H]4Cc5nn(S(=O)(=O)C(C)C)cc5C[C@]4(C)C3CC[C@@]21C (stereo partly specified) | – | > 100 mg/kg | –
C#C[C@]1(O)CCC2C3CCC4=Cc5nn(S(C)(=O)=O)cc5C[C@]4(C)C3CC[C@@]21C (stereo partly specified) | inactive | < 100 mg/kg | –
C#C[C@]1(O)CCC2C3CC[C@H]4Cc5n[nH]cc5C[C@]4(C)C3CC[C@@]21C (stereo partly specified) | – | 50 mg/kg | –
CC(=O)O[C@]1(C(C)=O)CC[C@H]2[C@@H]3C=C(Cl)C4=CC(=O)[C@@H]5C[C@@H]5[C@]4(C)[C@H]3CC[C@@]21C [CYPROTERONE ACETATE] | – | 18 mg/kg | –
CC(O)(CS(=O)(=O)c1ccc(F)cc1)C(=O)Nc1ccc(C#N)c(C(F)(F)F)c1 (stereo unspecified) [BICALUTAMIDE] | – | 4 mg/kg | –
C#C[C@]1(O)CCC2C3CC[C@H]4Cc5c(c[nH][n+]5S(C)(=O)=O)C[C@]4(C)C3CC[C@@]21C (stereo partly specified) | inactive | > 100 mg/kg | –
C#C[C@]1(O)CCC2C3CC[C@H]4Cc5nn(S(=O)(=O)CCC)cc5C[C@]4(C)C3CC[C@@]21C (stereo partly specified) | – | < 100 mg/kg | –
C#C[C@]1(O)CC[C@H]2[C@@H]3CC[C@H]4Cc5nn(S(C)(=O)=O)cc5C[C@]4(C)[C@H]3CC[C@@]21C (stereo in doubt; 1) | inactive | – | –
C#C[C@]1(O)CC[C@H]2[C@@H]3CC[C@H]4Cc5nn(S(C)(=O)=O)cc5C[C@]4(C)[C@H]3CC[C@@]21C (stereo in doubt; 28) | inactive | – | –
C#C[C@]1(O)CCC2C3CC[C@H]4Cc5nn(S(=O)(=O)CC)cc5C[C@]4(C)C3CC[C@@]21C (stereo partly specified) | – | 100 mg/kg | –
C[C@]12CCC3C(CC[C@H]4Cc5nn(S(C)(=O)=O)cc5C[C@]34C)C1CCC2=O (stereo partly specified) | inactive | 100 mg/kg | –
C#C[C@]1(O)CCC2C3CCC4=C(C)c5nn(S(C)(=O)=O)cc5C[C@]4(C)C3CC[C@@]21C (stereo partly specified) | inactive | 14 mg/kg | –
CC(C)C(=O)Nc1ccc([N+](=O)[O-])c(C(F)(F)F)c1 [FLUTAMIDE] | – | 5 mg/kg | –
C#C[C@]1(O)CCC2C3CC[C@H]4Cc5nn(S(=O)(=O)CCCC)cc5C[C@]4(C)C3CC[C@@]21C (stereo partly specified) | – | > 100 mg/kg | –
CC(=O)[C@@]1(O)CC[C@H]2[C@@H]3C=C(Cl)C4=CC(=O)[C@@H]5C[C@@H]5[C@]4(C)[C@H]3CC[C@@]21C [CYPROTERONE] | – | 87 mg/kg | –
C#C[C@]1(O)CC[C@H]2[C@@H]3CC[C@H]4Cc5nn(S(C)(=O)=O)cc5C[C@]4(C)[C@H]3CC[C@@]21C (stereo in doubt; 28) [ZANOTERONE] | – | – | ED50 [2]: 40 mg/kg
C#C[C@]1(O)CC[C@H]2[C@@H]3CC[C@H]4Cc5nn(S(C)(=O)=O)cc5C[C@]4(C)[C@H]3CC[C@@]21C (stereo in doubt; 1) [ZANOTERONE] | – | – | ED50 [2]: 15 mg/kg
CC[C@]1(O)CCC2C3CC[C@H]4Cc5nn(S(C)(=O)=O)cc5C[C@]4(C)C3CC[C@@]21C (stereo partly specified) | inactive | 41 mg/kg | –
C[C@]1(O)CCC2C3CC[C@H]4Cc5nn(S(C)(=O)=O)cc5C[C@]4(C)C3CC[C@@]21C (stereo partly specified) | inactive | 10 mg/kg | –
C[C@]12Cc3cn(S(C)(=O)=O)nc3C=C1CCC1C2CC[C@@]2(C)C1CC[C@@H]2O (stereo partly specified) | – | > 100 mg/kg | –
CC(C)(O)C(=O)Nc1ccc([N+](=O)[O-])c(C(F)(F)F)c1 [HYDROXYFLUTAMIDE] | inactive | 4 mg/kg | –
C#C[C@]1(O)CCC2C3CCC4=C(Cl)c5nn(S(C)(=O)=O)cc5C[C@]4(C)C3CC[C@@]21C (stereo partly specified) | – | > 100 mg/kg | –
C=C[C@]1(O)CCC2C3CC[C@H]4Cc5nn(S(C)(=O)=O)cc5C[C@]4(C)C3CC[C@@]21C (stereo partly specified) | inactive | – | ED50 [3]: 33 mg/kg
